Compound activity: PubChem, several laboratories
This is a sample that favours compounds with a hit; in the whole collection about 2.6% have one here.
SIRT5 block = SIRT5 desuccinylase inhibitors, primary screen, biochemical, fluorescence imaging, single point, set 5 | NAD-dependent protein deacylase sirtuin-5, mitochondrial (Homo sapiens), Q9NXA8 | Purified SirT5, succinyl-peptide AMC, trypsin-coupled fluorescence | inhibition, % at 15 µM | 330,000 tested, 1.1% active | AID 652115, 2013; in the data active = inhibition above about 15%
NSD2 inh = NSD2 histone methyltransferase inhibitors, primary screen, biochemical, AlphaScreen, single concentration, set 2 | Histone-lysine N-methyltransferase NSD2 (Homo sapiens), O96028 | 310,000 tested, 0.54% active | inhibition, % at 12.5 µM | AID 743445, 2014 | NSD2 peptide methylation, 120 min; in the data active = inhibition above about 50%
CASP6 VEID inh = human caspase-6 inhibitors, primary screen, biochemical, VEID-R110 fluorescence, single point, set 2; 350,000 tested, 0.53% active; inhibition, % at 12.5 µM; AID 686996, 2013; purified caspase-6, Z-VEID-R110 cleavage fluorescence;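 active = mean inhibition across replicates at least about 35%, with every replicate also reaching that limit, limit read from the data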;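 also: 0% = median of neutral control wells and 100% = no fluorescence left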
Target sequence (P55212 24-179 limits assumed): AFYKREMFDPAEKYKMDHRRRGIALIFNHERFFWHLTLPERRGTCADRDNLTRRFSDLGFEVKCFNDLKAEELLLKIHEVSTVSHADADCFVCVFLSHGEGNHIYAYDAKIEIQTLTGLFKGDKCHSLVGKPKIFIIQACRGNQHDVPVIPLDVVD
Target sequence (P55212 194-293 limits assumed): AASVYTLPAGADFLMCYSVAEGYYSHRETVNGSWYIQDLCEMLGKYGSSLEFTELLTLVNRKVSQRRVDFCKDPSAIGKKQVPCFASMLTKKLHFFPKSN
FGF22 binding = binders of human FGF22 protein, primary screen, FGF22 synaptogenesis inhibitor project, biophysical, thermal shift, single point; Fibroblast growth factor 22 (Homo sapiens), Q9HCT0; recombinant FGF22 thermal shift, SYPRO orange fluorescence; percent of sucrose octasulfate shift, DMSO zero; activity (Tm shift, normalised), % at 9.99 µM; 340,000 tested, 1.5% active; AID 651658, 2012;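 active = mean Tm shift, scaled 0 neutral to 100 positive control, at about 1.3% or above, every replicate too, limit read from the data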
Target sequence (Q9HCT0 whole entry, looked up): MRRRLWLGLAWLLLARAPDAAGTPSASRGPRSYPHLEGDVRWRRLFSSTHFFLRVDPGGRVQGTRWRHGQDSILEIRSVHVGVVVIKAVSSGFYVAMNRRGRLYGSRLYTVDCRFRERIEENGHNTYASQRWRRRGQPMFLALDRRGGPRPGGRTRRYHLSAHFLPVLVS
UCH37 inh = inhibitors of human UCH37 deubiquitinase, primary screen, biochemical, Ub-AMC cleavage, fluorescence. Ubiquitin carboxyl-terminal hydrolase isozyme L5 (Homo sapiens), Q9Y5K5. purified proteasome/UCH37. inhibition, % (test concentration not listed). 330,000 tested, 0.33% active;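 active = mean inhibition over replicate wells above about 20%, limit read from the data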;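 also: 0% = compound-free wells with enzyme and 100% = wells lacking proteasome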
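Material: human UCH37 enzyme supplied as purified proteasome complex. Measure: % inhibition of Ub-AMC cleavage fluorescence. Medium: pH 7.4 Tris-HCl (50 mM) with ovalbumin, ATP-MgCl2, DTT. Times: 30 min preincubation with enzyme, 25 min cleavage at room temperature. Detection: AMC fluorescence intensity at 355/460 nm.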
The depositor's hits bear a star; · = no result shown.

SMILES	SIRT5 block	NSD2 inh	CASP6 VEID inh	FGF22 binding	UCH37 inh
C/C=C/c1ccc2c(c1)O[C@@H](CN(C)C(=O)Nc1ccccc1)[C@H](C)CN([C@H](C)CO)S2(=O)=O	1.4	·	-2.1	0.8	·
Cc1ccccc1-c1ccc([C@H]2[C@H](CO)N3CCCCN(S(=O)(=O)c4ccc(F)cc4)C[C@@H]23)cc1	21.3*	·	·	-0.4	·
Cc1ccc(S(=O)(=O)N(C)C[C@H]2OCCCC[C@@H](C)Oc3ccc(NS(=O)(=O)c4ccc(Cl)cc4)cc3C(=O)N([C@H](C)CO)C[C@@H]2C)cc1	17.1*	·	5.3	-0.2	·
Cc1cc2ccccn2c1C(=O)c1cc([N+](=O)[O-])cc([N+](=O)[O-])c1	-4.6	7.8	1.7	0.1	7.1
CCC(=O)Nc1ccc2c(c1)OC[C@@H](C)N(C(=O)c1cnccn1)C[C@@H](C)[C@@H](OC)CN(C)C2=O	-0.3	·	2.5	·	·
COc1ccc(OC)c(S(=O)(=O)NCC(c2cccs2)N2CCc3ccccc3C2)c1 (configuration not stated)	-4.1	0.6	72.0*	-0.4	0.8
O=Cc1cn(CC(O)CN2CCCCC2)c2ccccc12 (configuration not stated)	0.0	-1.1	-3.3	-0.2	1.6
C[C@@H]1CCCCO[C@H](CN(C)C(=O)NC2CCCCC2)[C@H](C)CN([C@H](C)CO)C(=O)c2cc(NC(=O)c3ccccc3)ccc2O1	·	·	·	-0.1	·
COc1ccc(-c2csc(/C(C#N)=C\c3ccc(O)c([N+](=O)[O-])c3)n2)cc1OC	-0.1	16.3	-5.1	0.0	20.8*
CCCC(=O)Nc1nc(C)c(-c2csc(Nc3ccccc3C)n2)s1	·	·	5.5	0.3	4.7
Cc1nnc(SCC2=C(C(=O)O)N3C(=O)C(NC(=O)Cn4nc(C(F)F)cc4C)C3SC2)s1 (configuration not stated)	-2.5	0.6	11.4	0.2	0.1
CCCCC(C)=NNC(=O)CN(c1ccc(Br)cc1)S(=O)(=O)c1ccccc1	·	·	·	·	-2.3
C[C@@H]1CN([C@@H](C)CO)C(=O)c2cccc(NC(=O)c3nc4ccccc4s3)c2O[C@@H]1CN(C)Cc1ccc(C(F)(F)F)cc1	18.3*	·	-0.2	0.3	·
COC(=O)NN=Cc1c(C)[nH]n(-c2ccccc2)c1=O	·	·	·	·	8.1
C[C@@H]1CN([C@H](C)CO)S(=O)(=O)c2ccc(C#CC3CCCC3)cc2O[C@H]1CN(C)Cc1cccnc1	16.9*	·	-2.3	-0.7	·
Cc1ccc([C@H]2C[C@H](O)[C@@H](n3cc(COC(=O)c4ccccc4)nn3)CN2C(=O)c2cccs2)cc1	16.8*	·	-0.9	0.1	·
CCOc1ccc(NC(=S)NCc2ccco2)cc1	17.1*	-0.3	-0.1	42.7	4.3
Cc1ccc(S(=O)(=O)N(C)C[C@H]2OCCCC[C@@H](C)Oc3ccc(NS(=O)(=O)c4ccc(Cl)cc4)cc3C(=O)N([C@@H](C)CO)C[C@H]2C)cc1	22.1*	·	2.7	-0.1	·
C#CCNc1cc(-c2ccccc2)nc2ncnn12	-3.2	·	-2.6	43.8*	1.3
O=C(OC1CCOC1=O)c1ccc(Cl)c(S(=O)(=O)N2CCOCC2)c1 (configuration not stated)	-9.3	1.6	40.4*	0.0	0.7
N#Cc1c(N)n(C2OC(CO)C(O)C2O)c2ncnc(N)c12 (configuration not stated)	·	·	-2.8	43.1*	·
CC(C)Oc1ccc(C(CC(=O)O)n2cnnn2)cc1 (configuration not stated)	1.4	-0.6	-2.1	43.1*	2.1
O=C(Nc1nc(-c2ccc(-c3ccccc3)cc2)cs1)c1cc([N+](=O)[O-])ccc1N1CCOCC1	1.1	-24.4	-0.9	43.4*	7.1
COc1cc(C(=O)N/C(=C\c2cn(S(=O)(=O)N(C)C)c3ccccc23)C(=O)NCCCO)cc(OC)c1OC	0.2	2.8	·	43.5*	5.0
COc1ccc(CN2C[C@@H](O)COC[C@H]3O[C@H](CC(=O)NCCN4CCCC4)CC[C@@H]32)cc1	20.9*	·	-86.5	0.0	·
SMILES	SIRT5 block	NSD2 inh	CASP6 VEID inh	FGF22 binding	UCH37 inh
C[C@H]1CN([C@@H](C)CO)S(=O)(=O)c2ccc(C#CC3CC3)cc2O[C@H]1CN(C)C(=O)c1ccccn1	29.6*	·	-0.6	0.0	·
COc1ccc2c3c(n(C)c2c1)[C@H](CO)N(Cc1ccncc1)CC31CCN(C(=O)C2CC2)CC1	·	·	·	0.0	·
CCOc1ccc2nc(NS(C)(=O)=O)sc2c1	·	-1.2	·	·	2.6
C[C@H]1CN([C@@H](C)CO)S(=O)(=O)c2ccc(C#CCN(C)C)cc2O[C@H]1CN(C)Cc1ccc2c(c1)OCO2	-2.0	·	36.1*	-0.2	·
COc1ccc(NC(=O)N[C@H]2CC[C@H](CCNC(=O)Cc3ccncc3)O[C@H]2CO)cc1	-2.3	·	0.7	-0.2	·
Cc1cc2nc3s/c(=C/c4ccc(-c5ccccc5C(=O)O)o4)c(=O)n3c2cc1C	-3.7	23.1	36.0*	0.5	·
O=C(Cn1cc(C(F)(F)F)ccc1=O)Nc1ccc2c(c1)OCO2	·	0.0	-2.3	43.3*	·
CCOn1c(=O)c(-c2cccc([N+](=O)[O-])c2)[n+]([O-])c2ccccc21	0.1	0.5	3.1	43.8*	-2.0
CCC(C)NC(=O)/C=C/c1cccs1 (configuration not stated)	16.8*	-1.6	-3.0	0.0	1.2
COc1cc(/C=C/C(=O)OCC(=O)NCCCc2ccccc2)cc(OC)c1OC	2.3	-4.0	0.0	-0.3	-8.7
Cc1nn(-c2ccccc2)c(Cl)c1C=NNC(=O)c1ccc(CNc2ccccc2)o1	·	·	·	·	1.0
CC(C)NC(=O)Nc1ccc2c(c1)CC(=O)N([C@H](C)CO)C[C@H](C)[C@H](CN(C)C(=O)NC(C)C)O2	-3.7	·	1.1	0.0	·
N#CCC(=O)N/N=C/c1cn(Cc2cccc3ccccc23)c2ccccc12	-1.3	-2.0	0.1	-0.1	·
CCOc1cc(/C=N/NC(=O)c2cccnc2)ccc1OCC(=O)N(C)C	1.8	-2.6	-1.7	44.2*	·
C[C@@H]1CN([C@H](C)CO)C(=O)Cc2cc(NC(=O)C3CCCCC3)ccc2O[C@@H]1CN(C)C(=O)Nc1ccc(C(F)(F)F)cc1	-6.3	·	-2.0	-0.1	·
Cc1cc(C=NNC(N)=O)c(C)n1-c1ccc(F)cc1	·	·	·	·	2.8
O=C(O)C1=CC[C@@H](c2ccc(Cl)cc2)N(S(=O)(=O)c2ccc(Cl)cc2)[C@H]1c1ccc(F)cc1	2.9	·	7.6	0.9	2.8
CC(=O)NN1C(=O)/C(=C\c2ccc(Br)o2)SC1=S	-0.9	6.7	50.5*	0.3	7.2
CCOC(=O)[C@]12CCC=C1N(Cc1ccc(Cl)cc1Cl)C(=O)[C@H](CC(=O)NCc1cccc(C(F)(F)F)c1)C2	-6.7	·	-0.3	1.4*	·
O=C(NC1CCCC1)C(=O)N(Cc1cccnc1)C(C(=O)NCc1ccco1)c1ccccc1F (configuration not stated)	-6.1	-7.5	-3.9	43.5*	-0.8
